Here are results for nine compounds from ChEMBL document CHEMBL2029225, “Synthesis of marine-derived 3-alkylpyridinium alkaloids with potent antiprotozoal activity” (ACS Med Chem Lett, 2011).

Activity calls are given as the source filed them. No cut-off for these calls is given here.

Assay [1] has as its system Trypanosoma brucei brucei. Briefly: Antitrypanosomal activity against TbAt1-deficient bloodstraem form of Trypanosoma brucei brucei 427 (BS221) after 72 hrs by alamar blue assay. It is filed as functional, organism-based. A general note: The colour change of resazurin is a common sign of viable cells or microbes.
The test system of a further assay is Leishmania major. In words: Antileishmanial activity against promastigotes of Leishmania major Friedlin after 72 hrs by alamar blue assay. It is filed as functional, organism-based.
Assay [2] concerns Trypanosoma brucei brucei. Briefly: Antitrypanosomal activity against TbAt1-deficient bloodstraem form Trypanosoma brucei brucei B48 after 72 hrs by alamar blue assay. It is filed as functional, organism-based. The following applies: B48, 72 h.
The subject of assay [3] is Trypanosoma brucei brucei. In words: Antitrypanosomal activity against bloodstream form of Trypanosoma brucei brucei 427 (BS221) after 72 hrs by alamar blue assay. Type of assay: functional, organism-based.
The next assay concerns Leishmania mexicana. In words: Antileishmanial activity against amastigotes of Leishmania mexicana MNYC/BZ/62/M379 after 72 hrs by alamar blue assay. To be noted: MNYC/BZ/62/M379, 72 h. Type of assay: functional, organism-based.
Another assay relates to Plasmodium falciparum. Briefly: Antiplasmodial activity against Plasmodium falciparum 3D7 assessed as inhibition of [3H]hypoxanthine incorporation after 18 hrs by liquid scintillation counting. It is filed as functional, organism-based.
Another assay relates to HEK-293T. Briefly: Cytotoxicity against human HEK293T cells after 72 hrs by alamar blue assay. It is filed as cell-based.
In assay [4] the test system is Trypanosoma brucei brucei. Briefly: Antitrypanosomal activity against bloodstream form of Trypanosoma brucei brucei 427 (BS221) assessed as increased propidium iodide uptake at 50 to 100 uM after 30 mins by real-time cell lysis assay. It is filed as functional, organism-based. The gist of the method: (§1)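 Real-time lysis assay with bloodstream-form T. brucei: propidium iodide in the medium fluoresces only on binding DNA/RNA in membrane-compromised cells. Fluorescence was followed for up to 8 h across a range of concentrations. The read-out was the time to reach 80% lysis versus concentration.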

Assay [5] concerns Trypanosoma brucei brucei. Briefly: Antitrypanosomal activity against bloodstream form of Trypanosoma brucei brucei 427 (BS221) assessed as increased propidium iodide uptake at 10 to 50 times EC50 after by real-time cell lysis assay. It is filed as functional, organism-based. The gist of the method:
as §1

Assay [6] concerns Trypanosoma brucei brucei. Briefly: Antitrypanosomal activity against bloodstream form of Trypanosoma brucei brucei 427 (BS221) assessed as increased propidium iodide uptake at >/=100 times EC50 after 8 hrs by real-time cell lysis assay. Type of assay: functional, organism-based. The gist of the method:
as §1

In the case of `N=C(N)c1ccc(OCCCCCOc2ccc(C(=N)N)cc2)cc1` [PENTAMIDINE], the half-maximal effective concentration (EC50) in [1] worked out at 3.2 nM; with Leishmania major, 4300 nM; in assay [2] it was 66 nM; in [3], 1.4 nM; in the assay with Leishmania mexicana it was 8800 nM.

In the case of `OCCCCCCCCCCCCCc1cccnc1`, the EC50 is 34000 nM in [1]; above 50000 nM with Leishmania major; 7500 nM in the assay on Plasmodium falciparum; 204000 nM in the assay on HEK-293T; 35000 nM in [2]; 16000 nM in assay [3]. This compound had a half-maximal effective concentration (EC50) with Leishmania mexicana above 50000 nM.

With `c1cc2c[n+](c1)CCCCCCCCCCCCCc1ccc[n+](c1)CCCCCCCCCCCCCc1ccc[n+](c1)CCCCCCCCCCCCCc1ccc[n+](c1)CCCCCCCCCCCCC2`, the EC50 in assay [1] amounted to 660 nM; in the assay with Leishmania major, 640 nM; in the assay with Plasmodium falciparum, 190 nM; in the assay with HEK-293T, 14000 nM; in assay [2], 420 nM; in assay [3] it was 560 nM. In addition, in the assay with Leishmania mexicana, the midpoint of the response, the EC50, lay at 1100 nM. Besides, the outcome in assay [4] and in [5] was Active.

Regarding `OCCCCCCCCCCCCCc1ccc[n+](CCCCCCCCCCCCCc2ccc[n+](CCCCCCCCCCCCCc3ccc[n+](CCCCCCCCCCCCCc4cccnc4)c3)c2)c1`, the concentration for a half-maximal effect (EC50) was 410 nM in assay [1]; 1100 nM with Leishmania major; 160 nM in the assay with Plasmodium falciparum; 11000 nM in the assay with HEK-293T; 330 nM in [2]; 310 nM in [3]. The compound also displayed an EC50 with Leishmania mexicana of 230 nM. The result in assay [4] and in [5] was Active.

In the case of `NCCS[As](SCCN)c1ccc(Nc2nc(N)nc(N)n2)cc1`, the values for the half-maximal effective concentration (EC50) in assay [1], in [2] and in [3] were 7.8 nM, 210 nM and 3.9 nM, respectively.

With `N=C(N)c1ccc(/N=N/Nc2ccc(C(=N)N)cc2)cc1` [DIMINAZEN ACETURATE], the figures for the EC50 (in [1]; in [3]; with Leishmania mexicana) were 7900 nM, 260 nM and 24000 nM, respectively.

With `CCN(CC)CCCC(C)Nc1ccnc2cc(Cl)ccc12` (centres undefined) [CHLOROQUINE], the EC50 with Plasmodium falciparum was 0.67 nM.

As to `COc1ccc(C[n+]2cccc(CCCCCCCCCCCCCI)c2)cc1`, the 50% effective concentration (EC50) in [1] was 480 nM; in the assay on Leishmania major it was 1000 nM; in the assay on Plasmodium falciparum it was 220 nM; in the assay on HEK-293T, 41000 nM; in assay [2] it was 200 nM; in assay [3], 190 nM. Also, a half-maximal response in the assay with Leishmania mexicana (EC50) required 400 nM. Besides, the result in assay [4] and in assay [6] was Active.

As for `C[n+]1cccc(CCCCCCCCCCCCCO)c1`, the concentration giving a half-maximal response (EC50) was determined as 2300 nM in assay [1]; 2700 nM in the assay on Leishmania major; 1500 nM in the assay with Plasmodium falciparum; 183000 nM in the assay on HEK-293T; 2700 nM in assay [2]; 2300 nM in assay [3]. Moreover, the EC50 in the assay on Leishmania mexicana was found to be 4800 nM. Moreover, the outcome in [4] was Active.

By EC50 is commonly meant the midpoint of the concentration-response curve.
